In ChEMBL document CHEMBL5108039, “Piperazine tethered bergenin heterocyclic hybrids: design, synthesis, anticancer activity, and molecular docking studies” (RSC Med Chem, 2022) one finds IC50 data, which are given here for 15 compounds.

Data set [1] concerns HCT-15. The experiment in a line: Cytotoxicity against human HCT-15 cells assessed as cell growth inhibition. Type of data set: functional, cell-based. In outline: (§1)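 Compounds were dissolved in sterile DMSO as 10 mg ml−1 stocks and tested for in vitro growth inhibition of human cancer cell lines. Doxorubicin was the standard drug and DMSO (0.01%) the vehicle control. IC50 values are reported as means.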

The subject of data set [2] is A549. The experiment in a line: Cytotoxicity against human A549 cells assessed as cell growth inhibition. The class given is functional, cell-based. In outline: (§2)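 Compounds were dissolved in sterile DMSO as 10 mg ml−1 stocks and tested in vitro for cytotoxicity in a cell-line panel, with DMSO (0.01%) as vehicle control and doxorubicin as standard. Mean IC50 values were reported, and the normal lung epithelial cells were tested up to 100 μM.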

The test system of data set [3] is CAL-27. Kind of data set: Cytotoxicity against human CAL-27 cells assessed as cell growth inhibition. The class given is functional, cell-based. In outline: as §1
In data set [4] the test system is SCC-9. The experiment in a line: Cytotoxicity against human SCC-9 cells assessed as cell growth inhibition. The class given is functional, cell-based. In outline:
as §1

Data set [5] in a line: Cytotoxicity against human BEAS-2B cells assessed as cell growth inhibition. The class given is toxicity, cell-based. The procedure, abridged: as §2
For data set [6], the system named is MCF7. Kind of data set: Cytotoxicity against human MCF7 cells assessed as cell growth inhibition. Type of data set: functional, cell-based. In outline:
as §1

With `COc1c(O)c(CN2CCN(S(=O)(=O)c3ccc(C(F)(F)F)cc3)CC2)c2c(c1O)C1O[C@H](CO)[C@@H](O)[C@H](O)C1OC2=O` (stereo not given in full), the IC50 in data set [1] was > 100 µM; in data set [2], > 100 µM; in data set [3], 68.6 µM; in data set [4] it was > 100 µM; in data set [5] it was > 100 µM; in data set [6], > 100 µM.
In the case of `COc1c(O)c(CN2CCN(S(=O)(=O)c3ccc(OC(F)(F)F)cc3)CC2)c2c(c1O)C1O[C@H](CO)[C@@H](O)[C@H](O)C1OC2=O` (stereo not given in full), the IC50 in data set [1], in data set [2], in data set [3], in data set [4], in data set [5] and in data set [6] was > 100 µM each time.
Take `COc1ccc(S(=O)(=O)N2CCN(Cc3c(O)c(OC)c(O)c4c3C(=O)OC3C4O[C@H](CO)[C@@H](O)[C@@H]3O)CC2)cc1OC` (stereo not given in full): the half-inhibitory concentration (IC50) in data set [1], in data set [2], in data set [3], in data set [4], in data set [5] and in data set [6] was > 100 µM each time.
On to `COc1c(O)c(CN2CCN(CC(=O)Nc3nc(-c4ccc5ccccc5c4)cs3)CC2)c2c(c1O)C1O[C@H](CO)[C@@H](O)[C@H](O)C1OC2=O` (stereo not given in full), for which the IC50 in data set [1] was > 100 µM; in data set [2], 40.6 µM; in data set [3], 42.7 µM; in data set [4] it was > 100 µM; in data set [5], > 100 µM; in data set [6] it was 25.2 µM.
For `COc1c(O)c(CN2CCN(S(=O)(=O)c3ccc(Br)cc3)CC2)c2c(c1O)C1O[C@H](CO)[C@@H](O)[C@H](O)C1OC2=O` (stereo not given in full), the IC50 in data set [1] is > 100 µM; in data set [2], > 100 µM; in data set [3], > 100 µM; in data set [4] it was > 100 µM; in data set [5] it was 22.4 µM; in data set [6], > 100 µM.
As to `COc1ccc2nc(NC(=O)CN3CCN(Cc4c(O)c(OC)c(O)c5c4C(=O)OC4C5O[C@H](CO)[C@@H](O)[C@@H]4O)CC3)sc2c1` (stereo not given in full), the IC50 in data set [1], in data set [2], in data set [3], in data set [4], in data set [5] and in data set [6] was > 100 µM in each case.
With `COc1c(O)c(CN2CCN(CC(=O)Nc3nc4c(Cl)cccc4s3)CC2)c2c(c1O)C1O[C@H](CO)[C@@H](O)[C@H](O)C1OC2=O` (stereo not given in full), the IC50 in data set [1] was determined as 30.2 µM; in data set [2] it was 22.5 µM; in data set [3], 15.4 µM; in data set [4], 17.4 µM; in data set [5], 21.7 µM; in data set [6], 19.6 µM.
Turning to `COc1c(O)c(CN2CCN(CC(=O)Nc3nc(-c4ccc(Cl)cc4)cs3)CC2)c2c(c1O)C1O[C@H](CO)[C@@H](O)[C@H](O)C1OC2=O` (stereo not given in full), the half-inhibitory concentration (IC50) in data set [1] was > 100 µM; in data set [2], 49.9 µM; in data set [3] it was 46.6 µM; in data set [4] it was > 100 µM; in data set [5], > 100 µM; in data set [6], 37.3 µM.
Turning to `COc1c(O)c(CN2CCN(S(=O)(=O)c3ccc(F)c(F)c3)CC2)c2c(c1O)C1O[C@H](CO)[C@@H](O)[C@H](O)C1OC2=O` (stereo not given in full), the IC50 in data set [1], in data set [2], in data set [3], in data set [4], in data set [5] and in data set [6] was > 100 µM each time.
With `COc1c(O)c(CN2CCN(S(=O)(=O)c3cccs3)CC2)c2c(c1O)C1O[C@H](CO)[C@@H](O)[C@H](O)C1OC2=O` (stereo not given in full), the IC50 in data set [1], in data set [2], in data set [3], in data set [4], in data set [5] and in data set [6] was > 100 µM each time.
As for `COc1c(O)c(CN2CCN(S(=O)(=O)c3ccc([N+](=O)[O-])cc3)CC2)c2c(c1O)C1O[C@H](CO)[C@@H](O)[C@H](O)C1OC2=O` (stereo not given in full), the IC50 in data set [1] was > 100 µM; in data set [2], > 100 µM; in data set [3], 91.6 µM; in data set [4], > 100 µM; in data set [5], > 100 µM; in data set [6], > 100 µM.
`COc1c(O)c(CN2CCN(CC(=O)Nc3nc(-c4cccc5ccccc45)cs3)CC2)c2c(c1O)C1O[C@H](CO)[C@@H](O)[C@H](O)C1OC2=O` (stereo not given in full): the IC50 was 86.2 µM in data set [1]; > 100 µM in data set [2]; 57.2 µM in data set [3]; 65.5 µM in data set [4]; 83.5 µM in data set [5]; > 100 µM in data set [6].
For the compound `COc1c(O)c(CN2CCN(S(=O)(=O)c3ccc(C)cc3)CC2)c2c(c1O)C1O[C@H](CO)[C@@H](O)[C@H](O)C1OC2=O` (stereo not given in full), the half-maximal inhibitory concentration (IC50) was > 100 µM in data set [1]; > 100 µM in data set [2]; 56.8 µM in data set [3]; > 100 µM in data set [4]; 51.6 µM in data set [5]; > 100 µM in data set [6].
With `COc1c(O)c(CN2CCN(CC(=O)Nc3nc4ccccc4s3)CC2)c2c(c1O)C1O[C@H](CO)[C@@H](O)[C@H](O)C1OC2=O` (stereo not given in full), the IC50 in data set [1] was > 100 µM; in data set [2] it was > 100 µM; in data set [3] it was 91.2 µM; in data set [4] it was 64.8 µM; in data set [5] it was 97.3 µM; in data set [6], > 100 µM.
As for `COc1c(O)c(CN2CCN(S(=O)(=O)c3ccccc3)CC2)c2c(c1O)C1O[C@H](CO)[C@@H](O)[C@H](O)C1OC2=O` (stereo not given in full), the IC50 in data set [1] was > 100 µM; in data set [2], > 100 µM; in data set [3], 85.5 µM; in data set [4] it was > 100 µM; in data set [5], > 100 µM; in data set [6], > 100 µM.
